The structures appear in SMILES notation.

The values below come from ChEMBL document CHEMBL1154292, “Discovery and optimization of novel 4-[(aminocarbonyl)amino]-N-[4-(2-aminoethyl)phenyl]benzenesulfonamide ghrelin receptor antagonists” (Bioorg Med Chem Lett, 2009).

Assay [1] deals with T1, Growth hormone secretagogue receptor type 1 (Homo sapiens, UniProt Q92847). Kind of assay: Agonist activity at human GHS-R1a assessed as maximum activation at 10 uM relative to ghrelin by aequorin assay. Format: functional. The gist of the method:
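Agonist mode of the hGHS-R1a aequorin bioluminescence assay. Compound tested up to a maximum of 10 μM. Peak response is expressed as maximum % activation relative to ghrelin. Values are means of two or three experiments.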

The target in assay [2] is T1, Growth hormone secretagogue receptor type 1. Kind of assay: Inhibition of human GHS-R1a.
The target is the same in assay [3]. In words: Inhibition of human GHS-R1a at 6.25 uM.
The target of assay [4] is T2, Beta-3 adrenergic receptor (Homo sapiens, UniProt P13945). Kind of assay: Inhibition of human adrenergic beta3 receptor.
T2 sequence (P13945 whole entry): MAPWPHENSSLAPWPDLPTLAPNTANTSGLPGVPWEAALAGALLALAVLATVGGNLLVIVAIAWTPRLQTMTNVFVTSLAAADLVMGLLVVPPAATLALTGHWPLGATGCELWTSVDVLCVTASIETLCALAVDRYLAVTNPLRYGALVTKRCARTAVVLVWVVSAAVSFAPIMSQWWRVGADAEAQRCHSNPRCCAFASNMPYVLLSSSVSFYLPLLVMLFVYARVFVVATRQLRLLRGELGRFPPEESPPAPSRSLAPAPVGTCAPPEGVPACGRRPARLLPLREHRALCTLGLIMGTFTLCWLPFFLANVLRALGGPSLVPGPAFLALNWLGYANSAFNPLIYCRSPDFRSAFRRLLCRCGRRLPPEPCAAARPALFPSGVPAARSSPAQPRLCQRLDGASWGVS
The target of assay [5] is T2, Beta-3 adrenergic receptor. Kind of assay: Agonist activity at human adrenergic beta3 receptor. Format: functional.
Assay [6] deals with T1, Growth hormone secretagogue receptor type 1. In words: Displacement of [35S]MK0677 from human GHS-R1a. The procedure, abridged:
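Competitive binding at GHS-R1a using [35S]-MK-0677 as the radiolabeled probe. IC50 values are means of two or three experiments.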

The target is the same in assay [7]. In words: Antagonist activity at human GHS-R1a expressed in HEK293 cells assessed as inhibition of ghrelin-stimulated intracellular calcium mobilization. Format: functional, cell-based. (Calcium flux is commonly read through the fluorescence of an indicator in the cells.)

T1 sequence (Q92847 whole entry): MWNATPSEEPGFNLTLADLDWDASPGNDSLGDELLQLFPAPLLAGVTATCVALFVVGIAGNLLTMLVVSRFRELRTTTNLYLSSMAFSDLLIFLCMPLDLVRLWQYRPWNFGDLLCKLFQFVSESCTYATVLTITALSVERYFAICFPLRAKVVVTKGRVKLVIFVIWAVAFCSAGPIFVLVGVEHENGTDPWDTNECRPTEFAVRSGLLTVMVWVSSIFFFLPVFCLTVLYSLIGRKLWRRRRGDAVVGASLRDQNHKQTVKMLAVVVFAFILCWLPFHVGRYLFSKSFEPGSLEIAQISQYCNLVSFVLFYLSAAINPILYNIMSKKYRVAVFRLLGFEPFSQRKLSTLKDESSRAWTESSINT

What is called IC50 is the concentration needed to halve the response being measured. For `CCCCCCNC(=O)Nc1ccc(S(=O)(=O)Nc2ccc(CCN)cc2)cc1`, the Activity in assay [1] was 5%. In assay [2], this compound gave an IC50 of 272 nM.
Turning to `CC(C)(N)Cc1ccc(NS(=O)(=O)c2ccc(NC(=O)Nc3ccc(C(C)(C)C)cc3)cc2)cc1`, the Activity in assay [1] was determined as 1%. Further, half-maximal inhibition in assay [2] (IC50) was put at 16 nM.
On to `CC(C)(N)Cc1ccc(NS(=O)(=O)c2ccc(NC(=O)NCc3ccccc3)cc2)cc1`, for which, in assay [1], the Activity was 4%. Also, in assay [2], the 50% inhibitory concentration (IC50) came out at 128 nM.
Taken in the same sequence, the figures for `CCCNC(=O)Nc1ccc(S(=O)(=O)Nc2ccc(CC(C)(C)N)cc2)cc1` were 1% and 1650 nM.
For `CCc1ccc(NC(=O)Nc2ccc(S(=O)(=O)Nc3ccc(CC(C)(C)N)cc3)cc2)cc1`, in that order: 1% and 14 nM.
Taken in the same sequence, the figures for `CCCCCCNC(=O)Nc1ccc(S(=O)(=O)Nc2ccc(CC(C)(C)NCC)cc2)cc1` were 1% and 30 nM.
On to `Cc1ccc(NC(=O)Nc2ccc(S(=O)(=O)Nc3ccc(CC(C)(C)N)cc3)cc2)cc1`, for which the Activity in assay [1] was 3%. The compound further displayed an IC50 in assay [2] of 77 nM.
For `CCCCCCNC(=O)Nc1ccc(S(=O)(=O)Nc2ccc(CN)cc2)cc1`, in that order: 5% and 1720 nM.
In the case of `CC(C)(N)Cc1ccc(NS(=O)(=O)c2ccc(NC(=O)Nc3ccccc3)cc2)cc1`, the Activity in assay [1] amounted to 1%. The compound further showed an IC50 in assay [2] of 263 nM.
With `CCCCCCNC(=O)Nc1ccc(S(=O)(=O)Nc2ccc(CC(C)(C)CN)cc2)cc1`, in assay [1], the Activity was determined as 2%. This compound had an IC50 in assay [2] of 444 nM.
A word on the inhibition: it is the drop in the measured response relative to a control, in per cent. A high value points to strong suppression. Take `CCCCCCNC(=O)Nc1ccc(S(=O)(=O)Nc2ccc(CC)cc2)cc1`: the inhibition in assay [3] was 47%.
For `Cc1ccccc1NC(=O)Nc1ccc(S(=O)(=O)Nc2ccc(CC(C)(C)N)cc2)cc1`, the Activity in assay [1] was 1%. Moreover, in assay [2], the IC50 stood at 161 nM.
In assay [3], `CCCCCCNC(=O)Nc1ccc(S(=O)(=O)Nc2ccc(CC(C)(C)O)cc2)cc1` came in with an inhibition of 48%.
In the case of `CCCCCCNC(=O)Nc1ccc(S(=O)(=O)Nc2ccc(CCCN)cc2)cc1`, the Activity in assay [1] turned out to be 1%. For the same compound, the IC50 in assay [2] came out at 108 nM.
For `CCCCc1ccc(NC(=O)Nc2ccc(S(=O)(=O)Nc3ccc(CC(C)(C)N)cc3)cc2)cc1`, in that order: 1% and 28 nM.
For `CCCCNC(=O)Nc1ccc(S(=O)(=O)Nc2ccc(CC(C)(C)N)cc2)cc1`, in that order: 1% and 474 nM.
For `CCCCCCNC(=O)Nc1ccc(S(=O)(=O)Nc2ccc(CC(C)(C)NCC(F)(F)F)cc2)cc1`, in that order: 1% and 682 nM.
In the case of `CC(C)(N)Cc1ccc(NS(=O)(=O)c2ccc(NC(=O)NCCc3ccccc3)cc2)cc1`, in assay [1], the Activity amounted to 1%. This compound also had an IC50 in assay [2] of 138 nM.
For `CCCCCCNC(=O)Nc1ccc(S(=O)(=O)Nc2cccc(CCCN)c2)cc1`, in that order: 51% and 429 nM.
On to `CC(C)(N)Cc1ccc(NS(=O)(=O)c2ccc(NC(=O)NCc3cccc4ccccc34)cc2)cc1`, for which the IC50 in assay [2] came to 21 nM.
As for `CCCCCCNC(=O)Nc1ccc(S(=O)(=O)Nc2ccc(CCC(C)(C)N)cc2)cc1`, the Activity in assay [1] is 3%. For the same compound, the half-inhibitory concentration (IC50) in assay [2] is 310 nM.
With `CC(C)(N)Cc1ccc(NS(=O)(=O)c2ccc(NC(=O)NC(C)(C)c3cccc4ccccc34)cc2)cc1`, half-maximal inhibition in assay [2] (IC50) was put at 2 nM.
The term EC50 denotes the midpoint of the concentration-response curve. A higher EC50 goes with weaker potency. Take `CCCCCCNC(=O)Nc1ccc(S(=O)(=O)Nc2ccc(CC(C)(C)N)cc2)cc1`: in assay [1], the Activity is 4%. For the same compound, the IC50 is 5200 nM in assay [4] and 46 nM in assay [2]. Moreover, in assay [5], the EC50 is above 10000 nM.
For the compound `CC(C)NC(=O)Nc1ccc(S(=O)(=O)Nc2ccc(CC(C)(C)N)cc2)cc1`, the Activity in assay [1] was 1%. This compound also returned an IC50 in assay [2] of 846 nM.
For `Cc1cccc(NC(=O)Nc2ccc(S(=O)(=O)Nc3ccc(CC(C)(C)N)cc3)cc2)c1`, the Activity in assay [1] was 3%. The compound further returned an IC50 in assay [2] of 69 nM.
`CCCCCCNC(=O)Nc1ccc(S(=O)(=O)Nc2ccccc2)cc1` registered an IC50 in assay [2] of 4300 nM.
As to `CCCCCCCNC(=O)Nc1ccc(S(=O)(=O)Nc2ccc(CC(C)(C)N)cc2)cc1`, in assay [1], the Activity stood at 3%. Besides, inhibition in assay [2] was half-maximal at 97 nM (IC50).
For `CCCCCCNC(=O)Nc1ccc(S(=O)(=O)Nc2cccc(CCN)c2)cc1`, in that order: 13% and 625 nM.
Taken in the same sequence, the figures for `CCNC(=O)Nc1ccc(S(=O)(=O)Nc2ccc(CC(C)(C)N)cc2)cc1` were 4% and 5620 nM.
For `CCCCCCNC(=O)Nc1ccc(S(=O)(=O)Nc2ccc(CC(C)(C)NC[C@H](O)COc3ccc(O)cc3)cc2)cc1`, the values for the IC50 in assay [6] and in assay [7] were 13 nM and 40 nM, respectively.
With `CC(C)c1ccc(NC(=O)Nc2ccc(S(=O)(=O)Nc3ccc(CC(C)(C)N)cc3)cc2)cc1`, in assay [1], the Activity is 0%. The IC50 in assay [2] was 8 nM.
Taken in the same sequence, the figures for `CCCCCNC(=O)Nc1ccc(S(=O)(=O)Nc2ccc(CC(C)(C)N)cc2)cc1` were 6% and 241 nM.
